For data set [1], the system named is Hepatitis C virus. The experiment in a line: Antiviral activity against HCV genotype 2a infected in HuH7.5-FGR-JC1_Rluc2A cells at 50 uM by […] luciferase reporter gene assay. Type of data set: functional, Hepacivirus hominis. On the technique in general: A reporter such as luciferase makes a cellular process visible.
Data set [2] has as its system Hepatitis C virus. Nature of the data set: Antiviral activity against HCV genotype 1b infected in HuH7/Rep-Feo1b cells at 50 uM by firefly luciferase reporter gene assay. Type of data set: functional, Hepacivirus hominis. To be noted: Huh-7. In a few lines:
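Replicon reporter cells (gt 1b in Huh7/Rep-Feo1b, firefly luciferase; gt 2a in Huh7.5-FGR-JC1-Rluc2A, Renilla luciferase) kept in DMEM with 10% FCS and 0.5 mg/mL G418, 37 °C, 5% CO2. About 1×10^4 cells per well were treated at 50 μM for 48 h in 1.0% DMSO. Luciferase signal was read relative to DMSO-treated cells as % inhibition.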

A short description of data set [3]: Selectivity index, ratio of CC50 for human Huh7.5 cells to EC50 for HCV genotype 1b infected in HuH7/Rep-Feo1b cells. Set-up: species or system Huh-7.
In data set [4] the test system is Hepatitis C virus (isolate Con1). Nature of the data set: Inhibition of HCV Con1 genotype 1b C-terminal His-tagged NS3 helicase lacking N-terminal protease using fluorescent DNA as substrate at 500 uM. In a few lines:
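Molecular beacon unwinding assay: 12.5 nM NS3h, 5 nM fluorescent DNA substrate, 1 mM ATP, 25 mM MOPS pH 6.5, 1.25 mM MgCl2, 5% DMSO, 5 µg/ml BSA, 0.01% Tween20, 0.05 mM DTT; compounds up to 500 μM.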

Data set [5] deals with Hepatitis C virus. Nature of the data set: Antiviral activity against HCV genotype 1b infected in HuH7/Rep-Feo1b cells by firefly luciferase reporter gene assay. As to conditions: Huh-7. Type of data set: functional, cell-based, Hepacivirus hominis. The gist of the method:
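Huh7 cells carrying autonomously replicating gt 1b replicon with firefly luciferase reporter; ~1×10^4 cells/well treated 48 h, 1.0% DMSO final. Primary screen at 50 μM; actives titrated over 8–12 quarter-log dilutions. Luciferase signal relative to DMSO-treated controls; EC50 from dose-response curves, mean ± SD of three independent experiments.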

A short description of data set [6]: Selectivity index, ratio of CC50 for human Huh7.5 cells to EC50 for HCV genotype 2a infected in HuH7.5-FGR-JC1_Rluc2A cells. Set-up: species or system Huh-7.
The subject of data set [7] is Hepatitis C virus. The experiment in a line: Antiviral activity against HCV genotype 2a infected in HuH7.5-FGR-JC1_Rluc2A cells by […]. It is filed as functional, Hepacivirus hominis.
The subject of data set [8] is Hepacivirus hominis. The experiment in a line: Inhibition of recombinant HCV hexa histidine-tagged NS5B Cdelta21 RNA dependent RNA polymerase expressed in Escherichia coli at 50 uM after 60 mins by liquid scintillation counting analysis.
Data set [9] can be described thus: Inhibition of HCV Con1 genotype 1b C-terminal His-tagged NS3 helicase lacking N-terminal protease using ATP/RNA as substrate after 15 mins by malachite green-based assy. Set-up: species or system Hepatitis C virus (isolate Con1). The gist of the method:
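NS3h (con1 gt 1b, C-terminal His-tag, protease-deleted) at 4 nM with 1 μM polyU RNA (nucleotide), 25 mM MOPS pH 6.5, 1.25 mM MgCl2, 1 mM ATP, 33 µg/ml BSA, 0.07% Tween 20, 0.3 mM DTT, 10% DMSO; started with ATP, 15 min, 37 °C. Phosphate by malachite green, A630. Two-fold series 0.5 mM–0.78 µM, duplicate; variable-slope fit, mean ± SD.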

Data set [10] is described as follows: Cytotoxicity against human Huh7.5 cells after 48 hrs by MTS assay. Type of data set: cell-based. To be noted: huh-7, 48 h. In a few lines: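 Parental Huh7.5 cells grown in DMEM with 10% FCS without G418, 37 °C, 5% CO2; treated at 6–8 doses for 48 h. Viability by MTS bioreduction to formazan; CC50 as concentration halving MTS conversion relative to DMSO controls, mean ± SD of three independent experiments.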

A short description of data set [11]: Effect on anti-oxidant response element (unknown origin)-mediated HCV replication in human MH14 cells transfected with p3xARE-Luc by luciferase reporter gene assay. Type of data set: ADME, cell-based. In a few lines: (§1)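 MH-14 replicon cells transfected with 300 ng of the reporter plasmid (pCOX-2-FLuc, pHO-1-Luc, pISRE-Luc or p3xARE-Luc); 16 h later treated with compound at 5, 10 and 25 μM or DMSO for 48 h. Firefly luciferase read, normalized to Renilla luciferase for transfection efficiency.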

Data set [12] deals with Internal ribosome entry site (IRES). Nature of the data set: Effect on HCV IRES-mediated translation infected in human Huh 7.5 cells by dual-glo luciferase assay. Type of data set: cell-based. To be noted: Hepacivirus hominis.
Data set [13] has as its system Hepatitis C virus. The experiment in a line: Antiviral activity against HCV genotype 1b infected in human MH14 cells assessed as inhibition of replication after 48 hrs by RT-PCR analysis. Type of data set: functional. To be noted: Hepacivirus hominis. In a few lines:
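Stable gt 1b subgenomic replicon cells (MH-14), reporter-free, exposed to compound; total RNA isolated by spin-column kit, quantified spectrophotometrically, and HCV RNA measured by quantitative RT-PCR.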

The nature of data set [14]: Effect on interferon-stimulated response element (unknown origin)-mediated HCV replication in human MH14 cells transfected with pISRE-Luc by luciferase reporter gene assay. It is filed as ADME, cell-based. In a few lines: as §1
Data set [15] has as its target T1, Heme oxygenase 1 (Homo sapiens, UniProt P09601).
T1 sequence (P09601 whole entry): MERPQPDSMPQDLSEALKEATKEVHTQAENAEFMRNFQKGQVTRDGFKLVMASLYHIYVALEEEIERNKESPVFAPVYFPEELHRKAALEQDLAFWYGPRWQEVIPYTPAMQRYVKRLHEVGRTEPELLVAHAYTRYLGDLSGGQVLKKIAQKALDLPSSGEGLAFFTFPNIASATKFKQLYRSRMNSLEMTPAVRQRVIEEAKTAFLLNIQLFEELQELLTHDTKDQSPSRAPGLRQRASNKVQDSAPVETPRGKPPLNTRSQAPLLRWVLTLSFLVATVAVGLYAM
The experiment in a line: Effect on heme oxygenase-1 (unknown origin)-mediated HCV replication in human MH14 cells transfected with pHO-1-Luc by luciferase reporter gene assay. Type of data set: ADME, cell-based. The gist of the method:
as §1

In data set [16] the target is T2, Prostaglandin G/H synthase 2 (Homo sapiens, UniProt P35354).
T2 sequence (P35354 whole entry): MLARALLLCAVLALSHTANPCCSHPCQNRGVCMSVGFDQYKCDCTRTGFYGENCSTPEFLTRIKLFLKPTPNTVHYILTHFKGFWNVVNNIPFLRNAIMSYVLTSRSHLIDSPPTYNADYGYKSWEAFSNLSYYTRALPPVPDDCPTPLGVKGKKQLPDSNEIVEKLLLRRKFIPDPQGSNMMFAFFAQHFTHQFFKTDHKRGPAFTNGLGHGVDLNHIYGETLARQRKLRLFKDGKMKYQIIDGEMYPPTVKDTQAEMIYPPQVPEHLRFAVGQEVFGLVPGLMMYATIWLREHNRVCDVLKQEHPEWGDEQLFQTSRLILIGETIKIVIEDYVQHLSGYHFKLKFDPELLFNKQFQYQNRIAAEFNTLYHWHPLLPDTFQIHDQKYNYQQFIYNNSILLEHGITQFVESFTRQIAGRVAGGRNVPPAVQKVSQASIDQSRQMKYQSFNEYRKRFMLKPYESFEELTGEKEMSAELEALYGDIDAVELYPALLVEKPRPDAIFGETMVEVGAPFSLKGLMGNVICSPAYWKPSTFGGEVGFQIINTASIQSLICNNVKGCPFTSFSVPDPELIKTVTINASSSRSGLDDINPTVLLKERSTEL
Nature of the data set: Effect on cyclooxygenase-2 (unknown origin)-mediated HCV replication in human MH14 cells transfected with pCOX-2-Fluc by luciferase reporter gene assay. It is filed as ADME, cell-based. In a few lines:
as §1

Calls of active or inactive are those of the source. No cut-off for these calls is given here.

The term inhibition denotes the share of the control response that was lost under treatment. Usually EC50 stands for the midpoint of the concentration-response curve. Read a low EC50 as higher potency in that assay. What is called IC50 is the concentration that inhibits the measured activity by half. A high value points to weaker potency. As a reminder, the CC50 is the concentration at which the toxic effect on the cells reaches its halfway point. A lower CC50 goes with harm at low concentration.

`O=[N+]([O-])c1ccc(-c2cc3c(n2Cc2ccccc2)CCCC3)cc1`: the inhibition at 50 µM is 98% in [1] and 75% in [2]. In addition, the entries for the “Ratio CC50/EC50” value in data set [3] and in [6] were 13 and 27, respectively. In addition, the inhibition entry in data set [4] and in data set [8] was “inactive” in each case. Besides, the values for the EC50 in data set [5] and in data set [7] were 15 µM and 7.3 µM, respectively. For the same compound, the IC50 in data set [9] is greater than 1000 µM. In [10], the CC50 was greater than 200 µM.
For the compound `COc1ccc(-c2cc3c(n2Cc2ccccc2)CCCC3)cc1`, the inhibition at 50 µM is 96% in data set [1] and 99% in data set [2]. Besides, the “Ratio CC50/EC50” value was 12 in data set [3] and 28 in [6]. Moreover, the inhibition entry in data set [4] and in [8] was “inactive” each time. The EC50 in [5] is 11.8 µM; in [7] it was 4.9 µM. This compound also showed an IC50 in [9] greater than 1000 µM. This compound came in with a CC50 in data set [10] of 137 µM.
With `Nc1ccc(-c2cc3c(n2Cc2ccccc2)CCCC3)cc1`, the inhibition at 50 µM in data set [1] came out at 88%; in data set [2] it was 66%. In addition, the “Ratio CC50/EC50” value in data set [3] is 9; in data set [6] it was 13. Further, the inhibition result in [4] and in [8] was “inactive” each time. The EC50 in data set [5] stood at 12.4 µM; in data set [7], 8.7 µM. In data set [9], this compound displayed a concentration for half-maximal inhibition (IC50) of 417 µM. In addition, the 50% cytotoxic concentration (CC50) in [10] was 110 µM.
As for `c1ccc(Cn2c(-c3ccccc3)cc3c2CCCC3)cc1`, the results for the inhibition at 50 µM in data set [1] and in [2] were 99% and 95%, respectively. Also, the “Ratio CC50/EC50” value in [3] is listed as 10; in data set [6], 32. The inhibition entry in data set [4], in data set [12] and in data set [8] was “inactive” in each case. The EC50 is 7.9 µM in data set [5] and 2.6 µM in data set [7]. Also, the “inhibition (INH)” value in data set [11], in data set [14], in [15] and in data set [16] was “Not Active” throughout. Further, the inhibition entry in data set [13] is “Dose-dependent effect”. Besides, in data set [9], the concentration for half-maximal inhibition (IC50) is greater than 1000 µM. Also, it took 80.8 µM to reach half-maximal cytotoxicity in [10] (CC50).
On to `Fc1ccc(-n2c(-c3ccccc3)cc3c2CCCC3)cc1`, for which the inhibition at 50 µM is 66% in [1] and 71% in [2]. The “Ratio CC50/EC50” value is on record as greater than 7 in data set [3] and greater than 16 in data set [6]. Besides, the inhibition entry in [4] and in [8] was “inactive” each time. Also, the EC50 in data set [5] was 29.2 µM; in data set [7], 12.3 µM. This compound came in with an IC50 in data set [9] greater than 1000 µM. The CC50 in data set [10] is greater than 200 µM.
Turning to `CCOC(=O)C(C)n1c(-c2ccccc2)cc2c1CCCC2` (racemic), the inhibition at 50 µM in data set [1] was 95%; in [2], 74%. Also, the “Ratio CC50/EC50” value in [3] and in data set [6] was 6 in each case. For the same compound, the figures for the EC50 in data set [5] and in data set [7] were 13.2 µM and 13.7 µM, respectively. In [10], this compound displayed a CC50 of 84.3 µM.

These data come from ChEMBL document CHEMBL3414521, “Discovery of the 2-phenyl-4,5,6,7-Tetrahydro-1H-indole as a novel anti-hepatitis C virus targeting scaffold” (Eur J Med Chem, 2015).
